Data taken from the RNAGym collection of RNA variant scans (doi:10.1126/science.aae0568).
Fewer inactive variants are shown than the library holds.

B1: tRNA (parent)
chain: GUUCCGUUGGCGUAAUGGUAACGCGUCUCCCUCCUAAGGAGAAGACUGCGGGUUCGAGUCCCGUACGGAACG

Variants of: B1
Assay: yeast fitness relative to wild type (ratio to wild type); higher = fitter; tRNA-Arg(CCU), competitive growth, 37 C, YPD
Procedure, shortened: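 Genotype frequency changes were the basis for Darwinian fitness relative to wild type. The frequencies came from 100-nucleotide paired-end sequencing of gene amplicons from the start population and each end population of pooled yeast strains with tRNA-Arg(CCU) gene variants at the native locus. Competition ran in YPD at 37°C for 24 hours in six replicates, genotypes needed ≥ 100 starting reads, and estimates < 0.5 were set to 0.5.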
In the case of U28G C60A, the yeast fitness is reported as 0.53.
Variant C29G A37G A57U has a yeast fitness of 0.617.
For C29A C33G, the yeast fitness was 0.616.
C29A C33U gave a yeast fitness of no more than 0.5.
In the case of C29A A57U, the yeast fitness is reported as no more than 0.5.
In the case of C29A A57G, the yeast fitness is reported as 0.646.
C29G G63A gave a yeast fitness of 0.646.
In the case of U28G A70U, the yeast fitness is reported as 0.842.
For U28G C29U G50C, the yeast fitness was no more than 0.5.
For C29A G41A A43C, the yeast fitness was 0.55.
In the case of U28C U32A G44A A57C, the yeast fitness is reported as no more than 0.5.
C29G G44A G56C C62A G67C gave a yeast fitness of no more than 0.5.
In the case of U28G C46A C61G, the yeast fitness is reported as no more than 0.5.
C29A G51A C55A G56C A65U gave a yeast fitness of no more than 0.5.
In the case of C29G A37U C55G, the yeast fitness is reported as 0.549.
For C29A C30U A42U, the yeast fitness was no more than 0.5.
C29A C46U C55A gave a yeast fitness of 0.572.
For C29G U53C U54G, the yeast fitness was 0.509.
Work on C29G C55G A57G A69G yielded a yeast fitness of 0.606.
U28G C31G G39A gave a yeast fitness of 0.578.
For C29G U54C, the yeast fitness was 0.664.
C29G G68U showed a yeast fitness of 0.68.
C29G C34U showed a yeast fitness of 0.561.
For C29G C34A, the yeast fitness was 0.585.
With C29G C55U C62U the yeast fitness was 0.567.
Work on C29G G38A A43G G50A yielded a yeast fitness of no more than 0.5.
Work on C29U A37C G41A A70C yielded a yeast fitness of no more than 0.5.
C29G C46A A57G U59C gave a yeast fitness of no more than 0.5.
Variant U28C U32C C46G has a yeast fitness of 0.722.
In the case of C29A G39A, the yeast fitness is reported as 0.725.
C29G U32C A40U C61U C66U gave a yeast fitness of no more than 0.5.
For C29G G48C U59A, the yeast fitness was no more than 0.5.
Work on U28G G51U U64A C66U A69C yielded a yeast fitness of no more than 0.5.
Variant U28G G41C U64C has a yeast fitness of 0.521.
With C29G U32A U47C C62A the yeast fitness was no more than 0.5.
U28G C55A gave a yeast fitness of 0.572.
For C29U A40C C49G G63A, the yeast fitness was no more than 0.5.
For C29A C34U G48C A57U, the yeast fitness was no more than 0.5.
With C29G U35A G48C the yeast fitness was no more than 0.5.
Work on C29G U54G U59A yielded a yeast fitness of no more than 0.5.
Work on C29G G44C C49G A57C yielded a yeast fitness of 0.598.
Variant C29A C49A has a yeast fitness of 0.506.
Variant C29G C33U G58C C60G C62A has a yeast fitness of no more than 0.5.
Work on U28G U64C yielded a yeast fitness of 0.864.
Variant U28G U64A has a yeast fitness of 0.65.
C29A C46U C60U gave a yeast fitness of no more than 0.5.
For U28G C29U A45C, the yeast fitness was no more than 0.5.
In the case of C29G C55G A70G, the yeast fitness is reported as no more than 0.5.
C29G U35C C55G A57G gave a yeast fitness of no more than 0.5.
C29G C49G G50C C62G A69U gave a yeast fitness of 0.506.
Variant U28C G58C has a yeast fitness of 0.912.
C29A G44C gave a yeast fitness of 0.778.
Variant C29A C31U A43C G44C A65U has a yeast fitness of no more than 0.5.
C29G C30U U47C gave a yeast fitness of no more than 0.5.
In the case of C29U A43G, the yeast fitness is reported as 0.883.
With C29U A36C G56A the yeast fitness was no more than 0.5.
C29G C33G G41C G67C gave a yeast fitness of no more than 0.5.
C29G C46A gave a yeast fitness of 0.661.
In the case of U28C G50U A65C, the yeast fitness is reported as no more than 0.5.
C29G C30G A36G A65C gave a yeast fitness of 0.505.
For C29A U35C C66U, the yeast fitness was no more than 0.5.
C29A A42U U64C gave a yeast fitness of no more than 0.5.
For U28C G52C A65C, the yeast fitness was 0.596.
U28G C31U A40C A57G gave a yeast fitness of 0.837.
With C29A A37G C55A the yeast fitness was no more than 0.5.
With U28G C49U A69U the yeast fitness was 0.804.
Variant C29A C46A C49A has a yeast fitness of no more than 0.5.
In the case of C29A G44A C49A U59A, the yeast fitness is reported as no more than 0.5.
Work on C29G U47C yielded a yeast fitness of 0.75.
Variant C29A C31U A37U A65G has a yeast fitness of no more than 0.5.
For C29G C30G C49U, the yeast fitness was 0.66.
C29G C34A A37G gave a yeast fitness of no more than 0.5.
With U28C U35G A69C the yeast fitness was no more than 0.5.
Work on C29U A43U G52C U59A yielded a yeast fitness of no more than 0.5.
Work on C29A C30U C34U C61U C66A yielded a yeast fitness of no more than 0.5.
With U28G A43U the yeast fitness was 0.948.
U28G C29G C62A gave a yeast fitness of 0.711.
C29G A40U G58A showed a yeast fitness of no more than 0.5.
With U28G G44C G48C the yeast fitness was 0.556.
C29G A43C C55G gave a yeast fitness of 0.657.
Variant C29U A43C A69U has a yeast fitness of 0.673.
Work on C29A C49U G63A yielded a yeast fitness of no more than 0.5.
U28G G58C gave a yeast fitness of 0.771.
For C29A C31U C34A A36G G56C, the yeast fitness was no more than 0.5.
C29G C33U gave a yeast fitness of no more than 0.5.
C29U A70C gave a yeast fitness of 0.867.
C29A G39C G58A gave a yeast fitness of 0.905.
With C29A C31U A43U the yeast fitness was 0.506.
C29G C33A C34G showed a yeast fitness of no more than 0.5.
C29A A40U U47A gave a yeast fitness of 0.772.
For C29A C33U C61U A69U, the yeast fitness was no more than 0.5.
C29G A37C showed a yeast fitness of 0.56.
With C29A A37G C60A C66U the yeast fitness was no more than 0.5.
Work on U28G G51C C55G yielded a yeast fitness of no more than 0.5.
In the case of C29G C34U C62U, the yeast fitness is reported as no more than 0.5.
Work on C29A A37G U64A A70U yielded a yeast fitness of no more than 0.5.
C29G A40U C66G gave a yeast fitness of 0.551.
Variant C29U A36U C49U has a yeast fitness of no more than 0.5.
Variant C29G G38A has a yeast fitness of 0.614.
Work on U28G C46U C60A A65U A69U yielded a yeast fitness of no more than 0.5.
Variant U28G C30A G51U has a yeast fitness of no more than 0.5.
U28C G39C G44C gave a yeast fitness of 0.529.
C29A C33G C61U C66U showed a yeast fitness of no more than 0.5.
In the case of C29G C33U C66U, the yeast fitness is reported as no more than 0.5.
C29G C30A showed a yeast fitness of 0.585.
U28G C30G A40C A42U G51A gave a yeast fitness of no more than 0.5.
In the case of C29A C31U, the yeast fitness is reported as 0.713.
For C29A C31G, the yeast fitness was 0.677.
In the case of C29G G38A U53A U64A, the yeast fitness is reported as no more than 0.5.
U28G C29A C55A showed a yeast fitness of no more than 0.5.
C29U A69U showed a yeast fitness of 0.868.
U28C G52A gave a yeast fitness of 0.836.
With U28C G52C the yeast fitness was 0.668.
Variant C29A G50C has a yeast fitness of 0.553.
With C29A A70G the yeast fitness was 0.723.
In the case of C29G C30U A36C A40G, the yeast fitness is reported as no more than 0.5.
In the case of C29G U35G C60U, the yeast fitness is reported as no more than 0.5.
With C29U A45C A57G A65U the yeast fitness was no more than 0.5.
U28G A40U gave a yeast fitness of 0.843.
C29G C33U A37G A40C gave a yeast fitness of no more than 0.5.
U28G A36U C60U gave a yeast fitness of no more than 0.5.
With C29U A45C the yeast fitness was 0.778.
C29G G38C G44A showed a yeast fitness of 0.668.
For C29G A40U G50C G67U A69G, the yeast fitness was no more than 0.5.
Variant C29A C34U G51A G52C U64C has a yeast fitness of 0.663.
Work on C29G A36C G41A G50A U53C yielded a yeast fitness of no more than 0.5.
U28C G51C showed a yeast fitness of 0.502.
Work on C29U A40U G41C yielded a yeast fitness of no more than 0.5.
With U28C G41C C49G the yeast fitness was no more than 0.5.
U28C G41C C49A showed a yeast fitness of no more than 0.5.
For U28C G39C G44C C46U, the yeast fitness was no more than 0.5.
Variant C29U A42U A43U U54C C55G has a yeast fitness of no more than 0.5.
In the case of C29A G38A U54C A69U, the yeast fitness is reported as no more than 0.5.
For C29G G67A, the yeast fitness was 0.565.
C29G U32G gave a yeast fitness of no more than 0.5.
Variant C29U A37U C46U U59G has a yeast fitness of no more than 0.5.
In the case of C29G C31G C49G C61G, the yeast fitness is reported as no more than 0.5.
Variant U28C G44C G56C has a yeast fitness of 0.7.
With U28G G38C A40G the yeast fitness was 0.546.
In the case of C29A A57G A65C, the yeast fitness is reported as no more than 0.5.
Variant C29U A42G A43G has a yeast fitness of no more than 0.5.
U28C G67U gave a yeast fitness of 0.914.
With U28G A57U G63A the yeast fitness was 0.874.
With C29A A37C the yeast fitness was 0.597.
C29G G50C A65U gave a yeast fitness of no more than 0.5.
Variant C29G C33U C61U A69C has a yeast fitness of no more than 0.5.
With C29U A43G C49A the yeast fitness was 0.615.
Work on C29A A37G G67C yielded a yeast fitness of 0.62.
C29G G38A G44A C46U C62G gave a yeast fitness of no more than 0.5.
Variant U28C U47A C49U G63C has a yeast fitness of 0.683.
In the case of C29G C31G C49A, the yeast fitness is reported as no more than 0.5.
In the case of U28C U35G A36C A65G C66A, the yeast fitness is reported as no more than 0.5.
C29G A57G gave a yeast fitness of 0.715.
In the case of C29G C33G U35G G44A G67A, the yeast fitness is reported as no more than 0.5.
U28G G38U gave a yeast fitness of 0.711.
C29A G56C A57U gave a yeast fitness of 0.583.
U28G A43G A45G C49U A57U gave a yeast fitness of no more than 0.5.
In the case of C29A G38A A69U, the yeast fitness is reported as 0.583.
With C29A A57U C60G the yeast fitness was no more than 0.5.
U28G C62G showed a yeast fitness of 0.587.
Variant C29G U32C G51A has a yeast fitness of 0.723.
In the case of C29G C61A, the yeast fitness is reported as no more than 0.5.
Work on C29A G44A U64C yielded a yeast fitness of 0.56.
For C29U A45U U47C U54A, the yeast fitness was no more than 0.5.
For C29G C30G G63A, the yeast fitness was 0.607.
With C29G C49A G67C the yeast fitness was no more than 0.5.
C29U C30A C61G gave a yeast fitness of no more than 0.5.
